The values below come from ChEMBL document CHEMBL4052816, “Development of Clickable Monophosphoryl Lipid A Derivatives toward Semisynthetic Conjugates with Tumor-Associated Carbohydrate Antigens” (J Med Chem, 2017).

Series [1] concerns BMDM. Description: Immunostimulatory activity in C57BL/6 mouse BMDM assessed as increase in IL-6 production at 20 ug/ml after 6 to 72 hrs by ELISA. Format: functional, cell-based. In outline:
(§1)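 Bone marrow macrophages from wild-type C57BL/6 mice (0.5 × 10^6/well) were grown for 24 h, then given fresh medium containing compound at 20 μg/mL for 6, 24, 48 and 72 h. Three independent experiments were run, means ± SD.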

In series [2] the test system is BMDM. Description: Immunostimulatory activity in C57BL/6 mouse BMDM assessed as increase in TNFalpha production at 20 ug/ml after 6 to 72 hrs by ELISA. The series is classed as functional, cell-based. In short, it runs like this: as §1
(In general: ELISA stands for enzyme-linked immunosorbent assay.)

In series [3] the test system is BMDM. Briefly: Immunostimulatory activity in C57BL/6 mouse BMDM assessed as increase in IL-2 production at 20 ug/ml after 6 to 72 hrs by immunoassay. The series is classed as functional, cell-based. In short, it runs like this:
as §1

The test system of series [4] is BMDM. Description: Immunostimulatory activity in C57BL/6 mouse BMDM assessed as increase in IL-4 production at 20 ug/ml after 6 to 72 hrs by immunoassay. The series is classed as functional, cell-based. In short, it runs like this: as §1
The test system of series [5] is BMDM. Description: Immunostimulatory activity in C57BL/6 mouse BMDM assessed as increase in IL-5 production at 20 ug/ml after 6 to 72 hrs by immunoassay. Format: functional, cell-based. In outline: as §1
For series [6], the system named is BMDM. Briefly: Immunostimulatory activity in C57BL/6 mouse BMDM assessed as increase in IL-10 production at 20 ug/ml after 6 to 72 hrs by immunoassay. Format: functional, cell-based. In short, it runs like this:
as §1

Series [7] deals with BMDM. Description: Immunostimulatory activity in C57BL/6 mouse BMDM assessed as increase in IL-12 production at 20 ug/ml after 6 to 72 hrs by immunoassay. Format: functional, cell-based. In short, it runs like this: as §1
Series [8] concerns BMDM. Description: Immunostimulatory activity in C57BL/6 mouse BMDM assessed as increase in IFN-gamma production at 20 ug/ml after 6 to 72 hrs by immunoassay. The series is classed as functional, cell-based. In outline: as §1
Series [9] concerns BMDM. Description: Immunostimulatory activity in C57BL/6 mouse BMDM assessed as increase in GM-CSF production at 20 ug/ml after 6 to 72 hrs by immunoassay. The series is classed as functional, cell-based. In short, it runs like this: as §1
Series [10] relates to BMDM. Description: Immunostimulatory activity in C57BL/6 mouse BMDM assessed as increase in MHC-class 2 production at 20 ug/ml after 6 to 72 hrs by flow cytometric method. Format: functional, cell-based. In outline: (§2)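 C57BL/6 BMDM (0.5 × 10^6/well) were stimulated with compound at 20 μg/mL for 6, 24, 48 and 72 h. Cells were then stained with phycoerythrin-conjugated anti-CD40, anti-CD80 or anti-CD86, plus allophycocyanin-conjugated anti-MHC class II. Isotype antibodies set nonspecific binding, and cells were analysed by flow cytometry. Three independent experiments were run.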
For orientation: In flow cytometry, cells or beads pass a laser one at a time.

The test system of series [11] is BMDM. Briefly: Immunostimulatory activity in C57BL/6 mouse BMDM assessed as increase in CD40 production at 20 ug/ml after 6 to 72 hrs by flow cytometric method. Format: functional, cell-based. In outline:
as §2

The subject of series [12] is BMDM. Description: Immunostimulatory activity in C57BL/6 mouse BMDM assessed as increase in CD80 production at 20 ug/ml after 6 to 72 hrs by flow cytometric method. Format: functional, cell-based. In outline:
as §2

In series [13] the test system is BMDM. Description: Immunostimulatory activity in C57BL/6 mouse BMDM assessed as increase in CD86 production at 20 ug/ml after 6 to 72 hrs by flow cytometric method. Format: functional, cell-based. In short, it runs like this: as §2
In series [14] the test system is THP-1. Description: Immunostimulatory activity in human THP1 cells assessed as increase in IL-8 production at 20 ug/ml after 6 to 72 hrs by ELISA. The series is classed as functional, cell-based. In outline: (§3)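 THP-1 cells (0.5 × 10^6/well) were grown in RPMI/10% FBS for 24 h, then given fresh medium containing compound at 20 μg/mL for 6, 24, 48 and 72 h. Cell-free supernatants were assayed for IL-8 and IL-6 by ELISA, and for IL-10, IFN-γ and TNF-α by a human Th1/Th2 multiplex bead immunoassay. Results were pooled from three independent experiments, means ± SD.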

Series [15] has as its system THP-1. Description: Immunostimulatory activity in human THP1 cells assessed as increase in IL-10 production at 20 ug/ml after 6 to 72 hrs by immunoassay. Format: functional, cell-based. In short, it runs like this:
as §3

Series [16] has as its system THP-1. Description: Immunostimulatory activity in human THP1 cells assessed as increase in TNF-alpha production at 20 ug/ml after 6 to 72 hrs by immunoassay. The series is classed as functional, cell-based. In short, it runs like this:
as §3

The subject of series [17] is THP-1. Briefly: Immunostimulatory activity in human THP1 cells assessed as increase in IFN-gamma production at 20 ug/ml after 6 to 72 hrs by immunoassay. The series is classed as functional, cell-based. In short, it runs like this:
as §3

Series [18] has as its system THP-1. Briefly: Cytotoxicity against human THP1 cells assessed as decrease in cell viability at 0.1 to 20 ug/ml after 6 to 48 hrs by SRB assay. Format: cell-based. In outline: (§4)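 THP-1 cells and C57BL/6 wild-type bone marrow-derived macrophages were kept in RPMI with 10% FBS, penicillin and streptomycin at 37 °C and 5% CO2. BMDM medium also contained gentamycin. Cells were exposed to compound at 20, 10, 1 and 0.1 μg/mL, and viability was read with a colorimetric assay.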

For series [19], the system named is THP-1. Description: Immunostimulatory activity in human THP1 cells assessed as increase in IL-6 production at 20 ug/ml after 6 to 72 hrs by ELISA. Format: functional, cell-based. In short, it runs like this: as §3
A short description of series [20]: Cytotoxicity against C57BL/6 mouse BMDM assessed as decrease in cell viability at 20 ug/ml after 6 to 48 hrs by SRB assay. The series is classed as cell-based. In short, it runs like this: as §4
For orientation: The SRB assay estimates cell density from bound dye.

Activity calls are given as the source filed them. The calls are words filed in the database; no cut-off is given here.

Consider `CCCCCCCCCCCCCC(=O)O[C@H](CCCCCCCCCCC)CC(=O)O[C@@H]1[C@@H](NC(=O)C[C@@H](CCCCCCCCCCC)OC(=O)CCCCCCCCCCC)[C@H](OC[C@H]2OC(O)[C@H](NC(=O)C[C@H](O)CCCCCCCCCCC)[C@@H](OC(=O)C[C@H](O)CCCCCCCCCCC)[C@@H]2O)O[C@H](C(=O)NCCCCCSCCCO[C@H]2O[C@H](CO)[C@H](O)[C@H](O[C@@H]3O[C@H](CO)[C@H](O)[C@H](O)[C@H]3O)[C@H]2NC(C)=O)[C@H]1OP(=O)(O)O` (some centres not stated), for which the result in the series on BMDM [1], with THP-1 [14], with THP-1 [15], in the series with THP-1 [16] and in the series with THP-1 [17] was Active. Also, the outcome with BMDM [2], with BMDM [3], with BMDM [4], in the series on BMDM [5], in the series on BMDM [6] and with BMDM [7] was inactive. The result in the series with BMDM [8], in the series on BMDM [9], in the series with BMDM [10], with BMDM [11], in the series with BMDM [12] and in the series on BMDM [13] was inactive. The Activity entry in the series with THP-1 [18] was “Non-Toxic”.
In the case of `CCCCCCCCCCCCCC(=O)O[C@H](CCCCCCCCCCC)CC(=O)O[C@@H]1[C@@H](NC(=O)C[C@@H](CCCCCCCCCCC)OC(=O)CCCCCCCCCCC)[C@H](OC[C@H]2OC(O)[C@H](NC(=O)C[C@@H](CCCCCCCCCCC)OC(=O)C[C@H](O)CCCCCCCCCCCCC)[C@@H](O)[C@@H]2O)O[C@H](CO)[C@H]1OP(=O)(O)O` (some centres not stated), the outcome with BMDM [10], in the series with BMDM [11], in the series with BMDM [12], in the series with BMDM [13], in the series on THP-1 [14] and in the series with THP-1 [15] was Active. In the series with THP-1 [17], the outcome was inactive.
As to `CCCCCCCCCCCCCC(=O)O[C@H](CCCCCCCCCCC)CC(=O)O[C@@H]1[C@@H](NC(=O)C[C@@H](CCCCCCCCCCC)OC(=O)CCCCCCCCCCC)[C@H](OC[C@H]2OC(O)[C@H](NC(=O)C[C@H](O)CCCCCCCCCCC)[C@@H](OC(=O)C[C@H](O)CCCCCCCCCCC)[C@@H]2O)O[C@H](C(=O)NCCCCCCN=[N+]=[N-])[C@H]1OP(=O)(O)O` (some centres not stated), the result with BMDM [3], with BMDM [4], in the series with BMDM [5], in the series with BMDM [6], in the series with BMDM [7] and in the series on BMDM [8] was inactive. Moreover, the result with BMDM [9], in the series on BMDM [10], in the series on BMDM [11], with BMDM [12], in the series on BMDM [13] and in the series with THP-1 [17] was inactive. Moreover, the outcome in the series with THP-1 [14], with THP-1 [15] and in the series with THP-1 [16] was Active. For the same compound, the Activity entry in the series on THP-1 [18] is “Non-Toxic”.
Turning to `CCCCCCCCCCCCCC(=O)O[C@H](CCCCCCCCCCC)CC(=O)O[C@@H]1[C@@H](NC(=O)C[C@@H](CCCCCCCCCCC)OC(=O)CCCCCCCCCCC)[C@H](OC[C@H]2OC(O)[C@H](NC(=O)C[C@H](O)CCCCCCCCCCC)[C@@H](OC(=O)C[C@H](O)CCCCCCCCCCC)[C@@H]2O)O[C@H](C(=O)NCCCCCSCCCO[C@H]2O[C@H](CO)[C@H](O)[C@H](O)[C@H]2NC(C)=O)[C@H]1OP(=O)(O)O` (some centres not stated), the result in the series with BMDM [2], in the series on THP-1 [14], in the series on THP-1 [15], with THP-1 [19] and in the series with THP-1 [17] was Active. The result in the series with BMDM [3], with BMDM [4], with BMDM [5], with BMDM [6], in the series with BMDM [7] and in the series on BMDM [8] was inactive. Moreover, the result in the series on BMDM [9], with BMDM [10], in the series with BMDM [11], with BMDM [12] and with BMDM [13] was inactive. Also, the Activity result with THP-1 [18] was “Non-Toxic”; in series [20] it was “Toxic”.
As for `CCCCCCCCCCCCCC(=O)O[C@H](CCCCCCCCCCC)CC(=O)O[C@@H]1[C@@H](NC(=O)C[C@@H](CCCCCCCCCCC)OC(=O)CCCCCCCCCCC)[C@H](OC[C@H]2OC(O)[C@H](NC(=O)C[C@H](O)CCCCCCCCCCC)[C@@H](OC(=O)C[C@H](O)CCCCCCCCCCC)[C@@H]2O)O[C@H](C(=O)O)[C@H]1OP(=O)(O)O` (some centres not stated), the outcome with BMDM [1], in the series with BMDM [2], in the series with THP-1 [14], in the series with THP-1 [15], in the series with THP-1 [16] and in the series with THP-1 [19] was Active. For the same compound, the outcome in the series on BMDM [3], in the series on BMDM [4], in the series with BMDM [5], with BMDM [6], in the series with BMDM [7] and in the series on BMDM [8] was inactive. The outcome in the series with BMDM [9], with BMDM [10], in the series with BMDM [11], with BMDM [12], with BMDM [13] and in the series with THP-1 [17] was inactive. The Activity entry with THP-1 [18] is given as “Non-Toxic”.
For `C#CCCCCNC(=O)[C@H]1O[C@@H](OC[C@H]2OC(O)[C@H](NC(=O)C[C@H](O)CCCCCCCCCCC)[C@@H](OC(=O)C[C@H](O)CCCCCCCCCCC)[C@@H]2O)[C@H](NC(=O)C[C@@H](CCCCCCCCCCC)OC(=O)CCCCCCCCCCC)[C@@H](OC(=O)C[C@@H](CCCCCCCCCCC)OC(=O)CCCCCCCCCCCCC)[C@@H]1OP(=O)(O)O` (some centres not stated), the outcome in the series with BMDM [1], in the series on BMDM [2], in the series with THP-1 [14], with THP-1 [15] and with THP-1 [16] was Active. Besides, the outcome in the series with BMDM [3], with BMDM [4], in the series with BMDM [5], with BMDM [6], with BMDM [7] and with BMDM [8] was inactive. Also, the outcome with BMDM [9], in the series with BMDM [10], with BMDM [11], in the series with BMDM [12], in the series with BMDM [13] and in the series with THP-1 [17] was inactive. Besides, the Activity entry in the series with THP-1 [18] was “Non-Toxic”; in series [20], “Toxic”.
